Data set [1] has as its target T1, Retinoic acid receptor RXR-gamma (Homo sapiens, UniProt P48443).
T1 sequence (P48443 whole entry): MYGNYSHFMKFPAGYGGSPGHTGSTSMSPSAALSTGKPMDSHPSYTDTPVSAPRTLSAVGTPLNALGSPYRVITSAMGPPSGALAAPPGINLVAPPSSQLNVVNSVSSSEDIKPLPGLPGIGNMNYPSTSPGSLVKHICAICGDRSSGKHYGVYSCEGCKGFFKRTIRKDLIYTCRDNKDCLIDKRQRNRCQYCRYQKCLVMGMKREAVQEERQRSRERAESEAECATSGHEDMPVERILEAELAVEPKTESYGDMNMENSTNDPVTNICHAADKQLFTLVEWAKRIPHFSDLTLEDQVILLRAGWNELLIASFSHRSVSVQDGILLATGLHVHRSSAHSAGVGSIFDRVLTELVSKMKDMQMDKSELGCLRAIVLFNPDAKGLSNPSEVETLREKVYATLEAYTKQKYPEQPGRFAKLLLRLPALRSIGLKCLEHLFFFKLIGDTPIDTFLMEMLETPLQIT
The data set can be described thus: Agonist activity at human RXRgamma transfected in human HEK293T cells co-expressing pFR/pRL-Luc incubated for 14 to 16 hrs by hybrid reporter gene assay. The class given is cell-based. For orientation: In a reporter assay the amount or activity of a reporter protein is the signal.

Data set [2] deals with T2, Retinoic acid receptor RXR-alpha (Homo sapiens, UniProt P19793).
T2 sequence (P19793 whole entry): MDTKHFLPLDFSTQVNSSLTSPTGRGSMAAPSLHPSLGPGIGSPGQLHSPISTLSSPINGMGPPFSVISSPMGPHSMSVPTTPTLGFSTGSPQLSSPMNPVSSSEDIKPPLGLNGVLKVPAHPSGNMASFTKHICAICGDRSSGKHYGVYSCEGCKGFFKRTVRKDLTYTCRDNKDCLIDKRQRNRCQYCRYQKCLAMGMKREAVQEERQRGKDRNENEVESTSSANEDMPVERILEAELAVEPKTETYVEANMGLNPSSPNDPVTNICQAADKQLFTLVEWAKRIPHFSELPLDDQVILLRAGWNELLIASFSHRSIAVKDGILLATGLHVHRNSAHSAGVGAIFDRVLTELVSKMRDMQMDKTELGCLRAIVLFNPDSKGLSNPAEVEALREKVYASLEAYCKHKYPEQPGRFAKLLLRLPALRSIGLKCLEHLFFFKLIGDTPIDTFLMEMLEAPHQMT
The data set can be described thus: (§1) Agonist activity at human RXRalpha transfected in human HEK293T cells co-expressing pFR/pRL-Luc incubated for 14 to 16 hrs by hybrid reporter gene assay. The class given is cell-based.

A short description of data set [3]: Plasma concentration in mouse at 10 mg/kg, po measure after 3 hrs. Type of data set: ADME, organism-based. The method, boiled down:
(§2)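 Mice, n = 3, received a single oral dose of 10 mg/kg in water with 1% hydroxypropyl methylcellulose/Tween 80 (99:1). Tail-vein blood was drawn at 30 and 60 min and tissue collected at 3 h. Compound was quantified by LC−MS and PK derived by noncompartmental analysis.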

The nature of data set [4]: Metabolic stability in Sprague-Dawley rat liver microsomes assessed as compound degradation at 10 uM incubated for 60 min by HPLC analysis. The settings on record: 1 h. The class given is ADME. The method in brief: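 Compound at 10 μM final in 0.1 M phosphate, pH 7.4, was preincubated 5 min at 37 °C with an NADPH-regenerating system. Sprague-Dawley rat liver microsomes were then added. Reactions were stopped with ice-cold methanol at 0, 15, 30 and 60 min and remaining compound quantified by HPLC against an external calibration. Controls: no NADPH, heat-inactivated microsomes. Three independent experiments.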

Data set [5] deals with T3, Nuclear receptor subfamily 1 group I member 3 (Homo sapiens, UniProt Q14994).
T3 sequence (Q14994 whole entry): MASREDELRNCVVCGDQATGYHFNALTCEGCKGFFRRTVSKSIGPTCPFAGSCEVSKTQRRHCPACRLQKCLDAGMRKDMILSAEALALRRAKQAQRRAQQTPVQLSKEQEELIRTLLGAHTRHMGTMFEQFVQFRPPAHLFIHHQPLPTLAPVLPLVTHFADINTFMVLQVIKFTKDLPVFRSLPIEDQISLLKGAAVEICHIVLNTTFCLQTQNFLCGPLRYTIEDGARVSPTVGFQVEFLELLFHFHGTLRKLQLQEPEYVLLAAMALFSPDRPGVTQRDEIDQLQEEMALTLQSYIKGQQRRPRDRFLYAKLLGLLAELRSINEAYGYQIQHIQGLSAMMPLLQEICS
Nature of the data set: Agonist activity against human CAR in human HEK293T cells co-expressing pFR/pRL-Luc assessed as receptor activation at 10 uM incubated for 14 to 16 hrs by hybrid reporter gene assay relative to bexarotene. Type of data set: cell-based. The settings on record: time 14-16 hrs. The method, boiled down: (§3)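 Gal4 hybrid reporter assay in HEK293T cells, seeded 24 h before transfection (Lipofectamine LTX, Opti-MEM) with pFR-Luc, pRL-SV40 and pFA-CMV plasmid carrying the hinge region and LBD of the human receptor. After 5 h, compound added in 0.1% DMSO, with 0.1% DMSO alone as untreated control. Dual-Glo luciferase read after 14−16 h; firefly/renilla normalized; duplicates, ≥2 independent experiments.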

The test system of data set [6] is HepG2. The data set can be described thus: Cytotoxicity against human HepG2 cells assessed as reduction in cell viability up to 100 uM incubated for 48 hrs by WST-1 assay. To be noted: hepg2, 48 h. Type of data set: cell-based. The method, boiled down: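 HepG2 cells were seeded at 3 × 10⁴/well and grown 24 h. Medium was then switched to DMEM with 1% FCS containing compound in 0.1% DMSO; 0.1% DMSO alone was the negative control. After 48 h, WST-1 was added and absorbance read at 450/620 nm after 45 min. Four experiments in duplicate.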
(Formazan colour is commonly taken as a measure of viable cells.)

The target of data set [7] is T4, Retinoic acid receptor RXR-beta (Homo sapiens, UniProt P28702).
T4 sequence (P28702 whole entry): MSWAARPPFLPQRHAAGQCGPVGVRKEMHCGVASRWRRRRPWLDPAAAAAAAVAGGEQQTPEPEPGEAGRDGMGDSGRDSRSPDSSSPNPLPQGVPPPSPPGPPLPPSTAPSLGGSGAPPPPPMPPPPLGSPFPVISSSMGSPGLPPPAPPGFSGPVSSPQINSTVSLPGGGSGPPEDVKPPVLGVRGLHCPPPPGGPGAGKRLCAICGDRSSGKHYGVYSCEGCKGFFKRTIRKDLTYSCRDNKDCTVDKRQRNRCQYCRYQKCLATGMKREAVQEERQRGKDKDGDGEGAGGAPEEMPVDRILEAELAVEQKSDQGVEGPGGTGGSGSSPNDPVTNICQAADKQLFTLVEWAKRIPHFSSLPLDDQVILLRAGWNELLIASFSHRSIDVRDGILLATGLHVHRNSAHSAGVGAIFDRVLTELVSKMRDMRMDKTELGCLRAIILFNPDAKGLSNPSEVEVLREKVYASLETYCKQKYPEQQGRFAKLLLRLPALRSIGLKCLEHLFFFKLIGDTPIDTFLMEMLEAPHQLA
The data set can be described thus: (§4) Agonist activity at human RXRbeta transfected in human HEK293T cells co-expressing pFR/pRL-Luc incubated for 14 to 16 hrs by hybrid reporter gene assay. The class given is cell-based.

Data set [8] addresses T5, Retinoic acid receptor RXR-gamma (Homo sapiens) (UniProt P48443).
T5 sequence (whole entry): T1 sequence (P48443 whole entry)
Nature of the data set: Agonist activity at human RXRgamma transfected in human HEK293T cells co-expressing pFR/pRL-Luc at 50 uM incubated for 14 to 16 hrs by hybrid reporter gene assay. Type of data set: cell-based. The settings on record: time 14-16 hrs. The method in brief:
as §3

The target in data set [9] is T6, Retinoic acid receptor RXR-beta (Homo sapiens) (UniProt P28702).
T6 sequence (whole entry): T4 sequence (P28702 whole entry)
The description is as §4. Type of data set: cell-based. The settings on record: time 14-16 hrs.

For data set [10], the target named is T6, Retinoic acid receptor RXR-beta (Homo sapiens). The data set can be described thus: Agonist activity at human RXRbeta transfected in human HEK293T cells co-expressing pFR/pRL-Luc at 30 uM incubated for 14 to 16 hrs by hybrid reporter gene assay. Type of data set: cell-based. To be noted: time 14-16 hrs. The method, boiled down:
as §3

The target of data set [11] is T7, Retinoic acid receptor RXR-alpha (Homo sapiens) (UniProt P19793).
T7 sequence (whole entry): T2 sequence (P19793 whole entry)
The description is as §1. Type of data set: cell-based. To be noted: time 14-16 hrs.

Data set [12] concerns the target T5, Retinoic acid receptor RXR-gamma (Homo sapiens). Nature of the data set: Agonist activity at human RXRgamma transfected in human HEK293T cells co-expressing pFR/pRL-Luc at 30 uM incubated for 14 to 16 hrs by hybrid reporter gene assay. Type of data set: cell-based. The settings on record: time 14-16 hrs. The method, boiled down:
as §3

Data set [13] concerns the target T7, Retinoic acid receptor RXR-alpha (Homo sapiens). Nature of the data set: Agonist activity at human RXRalpha transfected in human HEK293T cells co-expressing pFR/pRL-Luc at 30 uM incubated for 14 to 16 hrs by hybrid reporter gene assay. The settings on record: time 14-16 hrs. The class given is cell-based. The method in brief:
as §3

Data set [14] in a line: Cmax in po dosed rat. Type of data set: ADME, organism-based. The settings on record: in vivo. The arrangement: route oral.
Data set [15] is described as follows: Half life in po dosed rat. Type of data set: ADME, organism-based. The settings on record: in vivo.
Data set [16] concerns HepG2. The data set can be described thus: Cytotoxicity against human HepG2 cells assessed as reduction in cell viability incubated for 48 hrs by WST-1 assay. The settings on record: HepG2, 48 h.
Data set [17] can be described thus: Aqueous solubility of compound in pH 8 phosphate buffer incubated for 1 hr by HPLC analysis. Type of data set: physicochemical. The method, boiled down: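 Solubility was measured with 3 mg compound in 2 mL 0.1 M phosphate buffer, pH 8, shaken 1 h at 37 °C. The mixture was pressed through a Uniprep filter and the dissolved compound in the filtrate quantified by HPLC against an external calibration; three independent experiments.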

A short description of data set [18]: Cmax in mouse at 10 mg/kg, po. Type of data set: ADME, organism-based. The arrangement: route oral, dose 10 mg/kg. The settings on record: in vivo. The method, boiled down:
as §2

Data set [19] can be described thus: Half life in mouse at 10 mg/kg, po. The class given is ADME, organism-based. To be noted: in vivo. The method, boiled down: as §2

The structures appear in SMILES notation. ≈ marks a conversion by molar mass, not a printed value. Calls of active or inactive are those of the source. Some results are limits rather than exact numbers.

On to `O=C(O)CCc1cc(-c2cc(Cl)cc(Cl)c2)n(-c2ccc(Cl)cc2)n1`, for which the EC50 was determined as 1.5 µM in data set [1] and 0.3 µM in data set [2]. This molecule yielded a concentration at 3 h in [3] of 35000 ng/mL. In addition, the Stabilty result in data set [4] was “Stable”. For the same molecule, the Activity was 15% in data set [5] and “Non-Toxic” in the data set with HepG2 [6].
Turning to `O=C(O)CCc1nc(-c2ccccc2Cl)c(-c2ccccc2)o1`, the values for the EC50 in data set [7] and in data set [2] were 48 µM and 36 µM, respectively. The outcome in [8] was inactive.
The matching figures for `O=C(O)CCCCc1nc(-c2ccccc2)c(-c2ccccc2)o1`: 12.4 µM, 8.4 µM and “inactive”.
Regarding `CN(C)c1cccc(-c2oc(CCC(=O)O)nc2-c2ccccc2)c1`, the result in data set [9], in data set [10], in [11], in data set [12] and in [13] was inactive.
On to `O=C(O)CCc1nc(-c2ccccc2)c(-c2ccccc2Cl)o1`, for which the EC50 in [7] amounted to 19.1 µM; in data set [2] it was 17 µM. In [8], the result was inactive.
In data set [14], `C=C(c1ccc(C(=O)O)cc1)c1cc2c(cc1C)C(C)(C)CCC2(C)C` [BEXAROTENE] came in with a Cmax of 600 ng/mL. Moreover, the half-life in [15] is 1.2 h. For the same molecule, the IC50 in the data set on HepG2 [16] was 20 µM. The same molecule had a solubility in data set [17] (buffer, pH 8, 1 h) of 0.3 µg/mL (≈ 0.861 µM).
For `O=C(O)CCc1nc(-c2ccccc2)c(-c2cc(C(F)(F)F)cc(C(F)(F)F)c2)o1`, the EC50 in data set [1] and in [2] was 0.05 µM throughout. In addition, in [4], the Stabilty result was “Stable”. This molecule displayed a Cmax in data set [18] of 33000 ng/mL. The Activity in [5] is reported as 4%; in the data set with HepG2 [6], “Non-Toxic”. This molecule returned a solubility at 1 h in [17] (phosphate buffer, pH 8) of 146 µg/mL (≈ 340 µM). In addition, the half-life in data set [19] is > 3 h.

Usually EC50 stands for the midpoint of the concentration-response curve. A higher EC50 goes with weaker potency. As usually defined, the Cmax is the maximum level reached in the sampled fluid or tissue. One may read the half-life as the time needed for the level to fall by half in the phase considered. A higher half-life goes with slow loss. Usually IC50 stands for the concentration needed to halve the response being measured. In general, solubility refers to the dissolved amount per volume that the medium holds.
